Experimental data reported in ChEMBL document CHEMBL1135477, “Antifungal agents. 10. New derivatives of 1-[(aryl)[4-aryl-1H-pyrrol-3-yl]methyl]-1H-imidazole, synthesis, anti-candida activity, and quantitative structure-analysis relationship studies” (J Med Chem, 2002).
Converted amounts (≈) assume the structure as drawn.

Columns and labels:
Type in all cases: functional
Candida [1] = experiment: Tested in vitro for antifungal activity against Candida species. at pH 5.8; value ranges from <0.25 to 0.25
Outline: (§1)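 Fresh clinical isolates (two C. glabrata, one C. krusei) were pre-grown 18 h at 37 °C in Sabouraud dextrose broth. Broth double-dilution was run in Sabouraud broth at pH 5.8 or 7.2 over 0.25–256 µg/mL from a DMSO/water stock, with 10³/mL inoculum.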

Candida albicans [2] = experiment: In vitro antifungal activity against 40 strains of Candida albicans at pH 5.8
Outline: (§2)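 Broth serial-dilution MIC against 40 clinical C. albicans isolates from hospitalized patients, grown in Sabouraud broth at pH 7.2 or 5.8. Cells were pre-grown 18 h at 37 °C, inoculated at 10³/mL, and read at 24 h, 37 °C. Doubling dilutions ran 0.25–256 μg/mL from a DMSO/water solution. MIC was the lowest concentration with no visible growth against a DMSO/water blank.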

Candida [3] = experiment: Tested In vitro for antifungal activity against Candida species. at pH 7.2; (percent of resistant species at 256 ug/mL)
Outline: (§3)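 Broth serial-dilution test in Sabouraud broth at pH 7.2 or 5.8, against 3 fresh clinical non-albicans isolates (two C. glabrata, one C. krusei). Inocula were 10³/mL, pre-grown 18 h at 37 °C. Compound was twofold-diluted over 0.25–256 µg/mL and read at 24 h, 37 °C for visible growth.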

Candida [4] = experiment: Tested In vitro for antifungal activity against Candida species. at pH 7.2
Outline: (§4)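 Liquid serial-dilution MIC against 3 freshly isolated clinical Candida strains (two C. glabrata, one C. krusei) in Sabouraud broth at pH 7.2 or 5.8. Inoculum was 10³/mL after 18 h pre-culture at 37 °C, read at 24 h, 37 °C. Range was 0.25–256 μg/mL. Endpoint was no visible growth versus a DMSO/water blank.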

Candida albicans [5] = experiment: In vitro antifungal activity against 40 strains of Candida albicans at pH 7.2; outline: as §2
Candida [6] = experiment: Tested in vitro for antifungal activity against Candida species. at pH 5.8; (percent of resistant species at 256 ug/mL); outline: as §3
Candida albicans [7] = experiment: In vitro antifungal activity against 40 strains of Candida albicans at pH 5.8; value ranges from <0.25 to 8; outline: as §2
Candida albicans [8] = experiment: In vitro antifungal activity against 40 strains of Candida albicans at pH 7.2; (percent of resistant species (R) at 256 ug/mL)
Outline: (§5)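 Broth serial-dilution test in Sabouraud broth at pH 7.2 or 5.8, against 40 fresh clinical C. albicans isolates from hospitalized patients. Inocula were 10³/mL, pre-grown 18 h at 37 °C in Sabouraud dextrose broth. Compound from a DMSO/water stock was twofold-diluted over 0.25–256 µg/mL. Visible growth was read at 24 h, 37 °C.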

Candida albicans [9] = experiment: In vitro antifungal activity against 40 strains of Candida albicans at pH 7.2; minimum inhibitory concentration; value ranges from <0.25 to 16; outline: as §2
Candida [10] = experiment: Tested in vitro for antifungal activity against Candida species. at pH 5.8; outline: as §4
Candida albicans [11] = experiment: In vitro antifungal activity against 40 strains of Candida albicans at pH 5.8; (percent of resistant species at 256 ug/mL); outline: as §5
Candida [12] = experiment: Tested In vitro for antifungal activity against Candida species. at pH 7.2; (range is from 0.5 to 1); outline: as §4
Candida albicans [13] = experiment: In vitro antifungal activity against 40 strains at pH 7.2, (percent of resistant species at 256 ug/mL); outline: as §5
Candida albicans [14] = experiment: In vitro antifungal activity against 40 strains at pH 7.2 minimum inhibitory concentration
Outline: (§6)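 Inocula were 10³/mL, pre-grown 18 h at 37 °C. MIC is the lowest concentration with no visible growth versus a DMSO/water blank at 24 h, 37 °C. The mean MIC is ΣMICi over the total strain number; MIC50/MIC90 cover 50%/90% of strains.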

Candida albicans [15] = experiment: Tested In vitro for antifungal activity at pH 5.8
Candida [16] = experiment: Tested In vitro for antifungal activity against candida Spp (Candida glabrata, Candida krusei) at pH 7.2
Outline: (§7)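 Inocula were 10³/mL, pre-grown 18 h at 37 °C. MIC is the lowest concentration with no visible growth versus a blank at 24 h, 37 °C. The mean MIC is ΣMICi over the strain number; MIC50/MIC90 are also reported.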

Candida [17] = experiment: Tested in vitro for antifungal activity against candida Spp (Candida glabrata, Candida krusei) at pH 7.2 (percent of resistant species at 256 ug/mL); outline: as §3
Candida [18] = experiment: Tested In vitro for antifungal activity against candida Spp (Candida glabrata, Candida krusei) at pH 5.8; outline: as §7
Candida albicans [19] = experiment: In vitro antifungal activity against 40 strains at pH 7.2; outline: as §6
Candida [20] = experiment: In vitro antifungal activity against candida Spp (Candida glabrata, Candida krusei) at pH 5.8,(percent of resistant species at 256 ug/mL); outline: as §3
Candida albicans [21] = experiment: In vitro antifungal activity against 40 strains at pH 5.8,(percent of resistant species at 256 ug/mL); outline: as §5
Candida albicans [22] = experiment: IIn vitro antifungal activity against 40 strains of Candida albicans at pH 7.2; minimum inhibitory concentration (range is from 16 to 256); outline: as §2
[23] = target: Lanosterol 14-alpha demethylase (Candida albicans (strain SC5314 / ATCC MYA-2876) (Yeast), UniProt P10613); experiment: Anticandida activity- (MIC90 compound) / (MIC90 bifonazole)
Lanosterol 14-alpha demethylase, sequence (P10613 whole entry): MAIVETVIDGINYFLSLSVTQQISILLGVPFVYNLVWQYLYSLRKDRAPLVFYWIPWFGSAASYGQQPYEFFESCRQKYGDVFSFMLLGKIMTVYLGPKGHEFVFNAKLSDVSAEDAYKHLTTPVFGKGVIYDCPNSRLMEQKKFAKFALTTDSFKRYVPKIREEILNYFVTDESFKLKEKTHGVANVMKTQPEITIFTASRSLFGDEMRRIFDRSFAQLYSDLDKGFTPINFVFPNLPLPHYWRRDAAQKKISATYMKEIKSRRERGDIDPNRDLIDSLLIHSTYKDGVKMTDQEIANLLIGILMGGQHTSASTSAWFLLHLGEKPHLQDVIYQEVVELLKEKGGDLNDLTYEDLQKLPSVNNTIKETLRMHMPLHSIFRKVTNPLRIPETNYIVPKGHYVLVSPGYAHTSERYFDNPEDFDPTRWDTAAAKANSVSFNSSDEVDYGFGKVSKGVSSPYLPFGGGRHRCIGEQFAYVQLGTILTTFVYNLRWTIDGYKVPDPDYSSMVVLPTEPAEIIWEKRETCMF

Candida albicans [24] = experiment: In vitro antifungal activity against 40 strains of Candida albicans at pH 5.8; (range is from 32 to 256); outline: as §2
Candida albicans [25] = experiment: In vitro antifungal activity against 40 strains of Candida albicans at pH 7.2; (percent of resistant species at 256 ug/mL); outline: as §5
Candida [26] = experiment: Tested in vitro for antifungal activity against Candida species. at pH 5.8 (percent of resistant species at 256 ug/mL); outline: as §3
Candida [27] = experiment: Tested in vitro for antifungal activity against Candida species. at pH 5.8; value ranges from 128 to >256; outline: as §1

SMILES: Clc1ccc(COC(Cn2ccnc2)c2ccc(Cl)cc2Cl)c(Cl)c1 (centres undefined) [MICONAZOLE]
- Range (Candida [1]): <0.25 µg/mL
- MIC (Candida albicans [2]): 0.57 µg/mL (≈ 1.37 µM)
- MIC50 (Candida albicans [2]): 0.5 µg/mL (≈ 1.2 µM)
- MIC90 (Candida albicans [2]): 2 µg/mL (≈ 4.81 µM)
- Resistance (Candida [3]): 0%
- MIC (Candida [4]): 0.83 µg/mL (≈ 1.99 µM)
- MIC50 (Candida [4]): 1 µg/mL (≈ 2.4 µM)
- MIC90 (Candida [4]): 1 µg/mL (≈ 2.4 µM)
- MIC (Candida albicans [5]): 1.16 µg/mL (≈ 2.79 µM)
- MIC50 (Candida albicans [5]): 0.5 µg/mL (≈ 1.2 µM)
- MIC90 (Candida albicans [5]): 2 µg/mL (≈ 4.81 µM)
- Resistance (Candida [6]): 0%
- Range (Candida albicans [7]): < 8 µg/mL
- Resistance (Candida albicans [8]): 0%
- Range (Candida albicans [9]): 16 µg/mL
- MIC (Candida [10]): 0.156 µg/mL (≈ 0.375 µM)
- MIC50 (Candida [10]): 0.5 µg/mL (≈ 1.2 µM)
- MIC90 (Candida [10]): 8 µg/mL (≈ 19.2 µM)
- Resistance (Candida albicans [11]): 0%
- Range (Candida [12]): 1 µg/mL

SMILES: CC(=O)N1CCN(c2ccc(OCC3COC(Cn4ccnc4)(c4ccc(Cl)cc4Cl)O3)cc2)CC1 (centres undefined) [KETOCONAZOLE]
- Resistance (Candida albicans [13]): 0%
- Range (Candida albicans [14]): 2 µg/mL
- MIC (Candida albicans [15]): 6.35 µg/mL (≈ 11.9 µM)
- Range (Candida albicans [15]): <0.25 µg/mL
- MIC (Candida [16]): 8.6 µg/mL (≈ 16.2 µM)
- MIC50 (Candida [16]): 8 µg/mL (≈ 15.1 µM)
- MIC90 (Candida [16]): 16 µg/mL (≈ 30.1 µM)
- Range (Candida [16]): 2 µg/mL
- Resistance (Candida [17]): 0%
- MIC (Candida [18]): 6.53 µg/mL (≈ 12.3 µM)
- MIC50 (Candida [18]): 32 µg/mL (≈ 60.2 µM)
- MIC90 (Candida [18]): 128 µg/mL (≈ 241 µM)
- Range (Candida [18]): <0.25 µg/mL
- MIC (Candida albicans [19]): 9.26 µg/mL (≈ 17.4 µM)
- MIC50 (Candida albicans [19]): 8 µg/mL (≈ 15.1 µM)
- MIC90 (Candida albicans [19]): 32 µg/mL (≈ 60.2 µM)
- Resistance (Candida [20]): 0%
- Resistance (Candida albicans [21]): 0%

SMILES: Oc1ccc(-c2c[nH]cc2[C@@H](c2ccc(Cl)cc2Cl)n2ccnc2)cc1
- Range (Candida albicans [22]): 256 µg/mL
- MIC (Candida albicans [2]): 150 µg/mL (≈ 390 µM)
- MIC50 (Candida albicans [2]): 32 µg/mL (≈ 83.3 µM)
- MIC90 (Candida albicans [2]): 128 µg/mL (≈ 333 µM)
- Resistance (Candida [3]): 0%
- MIC (Candida [4]): 256 µg/mL (≈ 666 µM)
- MIC50 (Candida [4]): 256 µg/mL (≈ 666 µM)
- MIC90 (Candida [4]): 256 µg/mL (≈ 666 µM)
- Range (Candida [4]): 256 µg/mL
- MIC (Candida albicans [5]): 77.8 µg/mL (≈ 202 µM)
- MIC50 (Candida albicans [5]): 16 µg/mL (≈ 41.6 µM)
- MIC90 (Candida albicans [5]): 256 µg/mL (≈ 666 µM)
- Ratio [23]: 26
- Range (Candida albicans [24]): 256 µg/mL
- Resistance (Candida albicans [25]): 0%
- Resistance (Candida [26]): 67%
- Range (Candida [27]): >256 µg/mL
- MIC (Candida [10]): 128 µg/mL (≈ 333 µM)
- MIC50 (Candida [10]): > 256 µg/mL
- MIC90 (Candida [10]): > 256 µg/mL
- Resistance (Candida albicans [11]): 26%
